Calls of active or inactive are those of the source. No cut-off for these calls is given here. A value given as a limit tells only on which side of the number the result lay.

From ChEMBL document CHEMBL4033782, “Structural Modification of Natural Product Tanshinone I Leading to Discovery of Novel Nitrogen-Enriched Derivatives with Enhanced Anticancer Profile and Improved Drug-like Properties” (J Med Chem, 2018) come the findings set out here.

For data set [1], the system named is HCT-116. As to the kind of experiment: Induction of apoptosis in human HCT116 cells assessed as activation of caspase 3/7 at 2 uM after 48 hrs by Western blot analysis. Format: functional, cell-based. The method, boiled down:
(§1)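 HCT116 cells, with or without a 1 h pretreatment with 20 μM Z-VAD-FMK, exposed for 48 h. Lysed on ice in Hepes/NaCl/Triton X-100 buffer with protease/phosphatase inhibitors and clarified at 12,000×g. Equal protein run by SDS-PAGE, blotted to nitrocellulose, probed overnight at 4 °C for PARP, caspase 3, caspase 7 and β-actin. HRP secondaries, ECL detection.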

Data set [2] has as its system Liver. Put plainly: Half life in mouse liver microsomes at 0.1 uM up to 60 mins by LC-MS/MS analysis. The settings on record: microsomes, 1 h, 0.1 µM. Format: ADME, microsome. The method, boiled down:
(§2)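 Compound at 0.1 μM final (0.01% DMSO, 0.005% BSA) incubated at 37 °C with human, rat or mouse liver microsomes (0.33 mg/mL protein) in 0.1 M Tris/HCl pH 7.4, with 5 mM MgCl2 and 1 mM NADPH. Samples taken at 0, 7, 17, 30 and 60 min, quenched by methanol precipitation, centrifuged, and parent measured by LC-MS/MS. T1/2 and Clint derived.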

The nature of data set [3]: Antiproliferative activity against human KB/VCR cells after 72 hrs by sulforhodamine B assay. Format: functional, cell-based. The method in brief: (§3)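 Cells grown in ATCC-specified medium with 10% heat-inactivated FBS, penicillin/streptomycin and 10 mM Hepes, at 37 °C under 5% CO2. Seeded, cultured overnight, then exposed to gradient concentrations for 72 h. Growth read by SRB staining; inhibition % = [1−(A450 treated/A450 control)]×100. IC50 obtained by the Logit method from independent experiments.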

A short description of data set [4]: Aqueous solubility of the compound by HPLC method. Format: physicochemical. To be noted: buffer. The method, boiled down:
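Solubility determined by an HPLC method, with one-point calibration against standards of known concentration. Mean ± SD of at least three independent experiments.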

Data set [5] has as its system HCT-116. As to the kind of experiment: Induction of apoptosis in human HCT116 cells pretreated with Z-VAD-FMK pan-caspase inhibitor for 1 hr assessed as early apoptotic cells at 2 uM after 48 hrs by Annexin V-FITC/propidium iodide staining-based FACS analysis (reference value: 1.34%). Format: functional. Also on record: scale not given: the % may be the effect or the level left.

Data set [6] relates to HCT-116. As to the kind of experiment: Induction of apoptosis in human HCT116 cells assessed as early apoptotic cells at 2 uM after 48 hrs by Annexin V-FITC/propidium iodide staining-based FACS analysis (reference value: 2.35%). Format: functional.
Data set [7] deals with HCT-116. Put plainly: Induction of apoptosis in human HCT116 cells pretreated with Z-VAD-FMK pan-caspase inhibitor for 1 hr assessed as cleavage of PARP at 2 uM after 48 hrs by Western blot analysis. Format: functional, cell-based. The method, boiled down: as §1
The nature of data set [8]: Half life in rat liver microsomes at 0.1 uM up to 60 mins by LC-MS/MS analysis. Format: ADME, microsome. The method, boiled down:
as §2

Data set [9] relates to HCT-116. As to the kind of experiment: Induction of apoptosis in human HCT116 cells pretreated with Z-VAD-FMK pan-caspase inhibitor for 1 hr assessed as activation of caspase 3/7 at 2 uM after 48 hrs by Western blot analysis. Format: functional, cell-based. The method in brief: as §1
The test system of data set [10] is Liver. Put plainly: Intrinsic clearance in human liver microsomes assessed as per mg protein up to 60 mins by LC-MS/MS analysis. Format: ADME, microsome. The settings on record: 1 h. The method, boiled down: as §2
The nature of data set [11]: Half life in human liver microsomes at 0.1 uM up to 60 mins by LC-MS/MS analysis. Format: ADME, microsome. The method, boiled down:
as §2

Data set [12] has as its system Liver. As to the kind of experiment: Intrinsic clearance in mouse liver microsomes assessed per mg protein up to 60 mins by LC-MS/MS analysis. Format: ADME, microsome. The settings on record: 1 h. The method, boiled down:
as §2

The subject of data set [13] is KB. As to the kind of experiment: Antiproliferative activity against human KB cells after 72 hrs by sulforhodamine B assay. Format: functional, cell-based. The method in brief: as §3
Data set [14] has as its system HCT-116. Put plainly: Induction of apoptosis in human HCT116 cells assessed as late apoptotic cells at 2 uM after 48 hrs by Annexin V-FITC/propidium iodide staining-based FACS analysis (reference value: 5.74%). Format: functional.
Data set [15] deals with HCT-116. As to the kind of experiment: Induction of apoptosis in human HCT116 cells pretreated with Z-VAD-FMK pan-caspase inhibitor for 1 hr assessed as late apoptotic cells at 2 uM after 48 hrs by Annexin V-FITC/propidium iodide staining-based FACS analysis (reference value: 3.15%). The arrangement: scale not given: the % may be the effect or the level left. Format: functional.

Data set [16] is described as follows: Half life in Sprague-Dawley rat at 3.90 mg/kg, po by LC-ESI-MS/MS analysis. Format: ADME, organism-based. To be noted: in vivo, 3.9 mg/kg.
Data set [17] concerns Liver. As to the kind of experiment: Intrinsic clearance in rat liver microsomes assessed per mg protein up to 60 mins by LC-MS/MS analysis. Format: ADME, microsome. The settings on record: 1 h. The method in brief:
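Liver microsomes (0.33 mg/mL protein) in 0.1 M Tris/HCl pH 7.4 with 5 mM MgCl2, 1 mM NADPH, compound at 0.1 μM final (0.01% DMSO, 0.005% BSA), 37 °C; samples at 0, 7, 17, 30, 60 min quenched in methanol, centrifuged, LC-MS/MS; T1/2 and Clint per g protein derived.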

For data set [18], the system named is HCT-116. As to the kind of experiment: Induction of apoptosis in human HCT116 cells assessed as cleavage of PARP at 2 uM after 48 hrs by Western blot analysis. Format: functional, cell-based. The method, boiled down: as §1
Data set [19] in a line: Oral bioavailability in Sprague-Dawley rat at 3.90 mg/kg by LC-ESI-MS/MS analysis. Format: ADME, organism-based. The settings on record: in vivo, 3.9 mg/kg.
Data set [20] deals with HCT-116. As to the kind of experiment: Induction of apoptosis in human HCT116 cells assessed as activation of caspase 3/7 at 1.0 to 4.0 uM after 24 hrs by Caspase-Glo 3/7 assay.

As to `Cc1coc2c1C(=O)C(=O)c1c-2ccc2c(C)cccc12` [TANSHINONE I], the outcome in [1], in data set [7], in data set [9], in data set [18] and in [20] was inactive. The t1/2 entry in [2] is reported as “Nd(Unstable)”. For the same compound, the values for the IC50 in data set [3] and in [13] were 4.4 µM and 5.87 µM, respectively. Besides, the solubility in data set [4] was under 0.1 µg/mL. In addition, the Activity came to 4.24% in data set [5], 3.81% in data set [6], 5.46% in data set [14] and 7.11% in data set [15]. Also, the half-life at 0.1 µM amounted to 2.51 min in [8] and 6.45 min in data set [11]. The results for the intrinsic clearance in [10], in data set [12] and in [17] were 325 mL/min/g, “Nd(Unstable)” and 836 mL/min/g, respectively. Also, in data set [16], the half-life is 10.2 min. The compound also returned a bioavailability in data set [19] of 0%.
